A selection: hits, their analogues and other compounds. The true share with any hit is near 1.8%.
M5 PAM – CHRM5 positive allosteric modulation; CHO-K1 hM5, Fluo-8 calcium, ACh EC20 PAM; 0% = ACh EC20, 100% = ACh EC100; activation, % at 3 µM; 0.3% of 360,000 active; AID 624038;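 active means activation above the run cutoff, the mean activation of all test compounds plus 3 SD, cut at about 18% in these data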
Target sequence (P08912 whole entry, looked up): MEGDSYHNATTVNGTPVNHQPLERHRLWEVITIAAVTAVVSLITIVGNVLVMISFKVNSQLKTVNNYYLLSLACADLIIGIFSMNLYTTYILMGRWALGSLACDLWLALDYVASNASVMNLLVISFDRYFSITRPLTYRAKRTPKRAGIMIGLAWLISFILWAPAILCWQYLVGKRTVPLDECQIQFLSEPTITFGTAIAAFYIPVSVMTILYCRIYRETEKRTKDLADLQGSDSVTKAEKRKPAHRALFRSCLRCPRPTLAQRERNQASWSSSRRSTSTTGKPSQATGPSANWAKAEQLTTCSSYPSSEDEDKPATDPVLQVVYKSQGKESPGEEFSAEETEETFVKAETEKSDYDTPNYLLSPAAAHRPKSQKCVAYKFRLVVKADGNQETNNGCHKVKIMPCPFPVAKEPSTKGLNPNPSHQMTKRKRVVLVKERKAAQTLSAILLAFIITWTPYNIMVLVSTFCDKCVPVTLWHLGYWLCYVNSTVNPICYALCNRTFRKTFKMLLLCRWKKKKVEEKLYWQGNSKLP
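Test system: CHO-K1 hM5 cells / Doses: single-point, 3 µM nominal / Times: Post-acetylcholine fluorescence recording 140 s / Technique: Fluo-8 calcium fluorescence / Measure: Max/basal fluorescence ratio as % of EC20–EC100 ACh window / Benchmarks: low control EC20 acetylcholine (0%), high control EC100 acetylcholine (100%) / Replicates: one well per compound, no replicates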
M4 ag – CHRM4 agonism in calcium assay; activation, % at 3 µM; AID 624127; 0.14% of 360,000 active; CHO-K1 hM4/Gqi5, Fluo-8 calcium fluorescence; vehicle 0%, full acetylcholine response 100%; P08173;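 active means activation above the run mean over all test wells plus 3 SD, cut at about 32% in these data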;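 further: peak over basal fluorescence ratio per well then scaled between controls; 0% = DMSO wells and 100% = acetylcholine at EC100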
M5 ag – agonists of human muscarinic M5 receptor (CHRM5); 0.19% of 360,000 active; CHO-K1 hM5 cells, Fluo-8 calcium fluorescence; 0% DMSO wells, 100% maximal acetylcholine response; P08912; activation, % at 3 µM;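 active means activation above the run's mean over test compounds plus 3 SD, cut at about 23% in these data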;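 further: signal is peak over basal fluorescence ratio across the kinetic read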
M4 PAM – CHRM4 positive allosteric modulation; activation, % at 3 µM; P08173; AID 624126; 0.4% of 360,000 active; CHO-K1 hM4/Gqi5, Fluo-8 calcium fluorescence, ACh EC20; 0% = ACh EC20, 100% = maximal ACh;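 active means activation above its plate's cutoff, the mean activation of sample wells plus 3 SD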
M5 antag – blocks acetylcholine activation of human M5 receptor | P08912 | CHO-hM5 cells, Fluo-8 calcium fluorescence, ACh EC80 | inhibition, % at 3 µM | 0.59% of 360,000 active | AID 624040;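 active means inhibition above a per-plate cutoff, the mean of that plate's test compounds plus 3 SD, cut at about 27% in these data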;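 further: 0% = acetylcholine EC80 with DMSO and 100% = DMSO without agonist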
CHRM4 antagonist – CHRM4 antagonism in calcium assay. CHO-hM4 cells, ACh EC80, Fluo-8 calcium fluorescence. inhibition, % at 3 µM. 0.73% of 360,000 active. AID 624125;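 active means inhibition above its plate's cutoff, the mean inhibition of sample wells plus 3 SD, cut at about 27% in these data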;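 further: 0% = acetylcholine EC80 with DMSO and 100% = DMSO without agonist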
An asterisk follows results filed as active.

SMILES | M5 PAM | M4 ag | M5 ag | M4 PAM | M5 antag | CHRM4 antagonist
CC1(C)OC(=O)C2=C(C[C@@H](C3CCCC3)O[C@H]2CCc2cccc(Cl)c2)O1 | 1 | -1 | 4 | 5 | -5 | -13
CCn1c(=S)[nH]c2c(=O)n(C)c(=O)n(C)c21 | 4 | 0 | 2 | 2 | 5 | -4
c1ccc2c(c1)CCc1ccccc1C2=C1CCNCC1 | -32 | 2 | -19 | -61 | 99* | 99*
CSc1ccc(C=NNc2ccc(S(=O)(=O)Nc3ccccc3C(=O)O)cc2[N+](=O)[O-])cc1 | 3 | 0 | 3 | 0 | 7 | 1
Cc1ccc(NC2=NCC(=O)N2Cc2ccc3c(c2)OCO3)c(C)c1 | 6 | 3 | 1 | 5 | -8 | -8
O=C(NC(=S)N1CCCC1)c1ccc(Cl)cc1 | -7 | 1 | -3 | 6 | 12 | -11
C=CCNC(=O)c1oc2ccc(S(=O)(=O)N3CCC4(CC3)OCCO4)cc2c1C | -1 | 3 | 1 | 4 | -12 | -3
CCc1ccc(NC2=NCC(=O)N2Cc2ccc3c(c2)OCO3)cc1 | 7 | 2 | -9 | 21* | -4 | -6
Cc1ccc(NS(=O)(=O)c2ccc(C(=O)N3CC(C)CC(C)C3)cc2)cc1 (stereo not given) | -15 | 107* | 56* | -19 | 31* | 35*
CCC(=O)Nc1cccc2c1C(=O)N(C)C2=O | 3 | 0 | -2 | 10 | -9 | -6
CC1NC(=O)c2ccccc2-n2c1nc1ccc(F)cc1c2=O (stereo not given) | 3 | 1 | 2 | 4 | -3 | -4
CCOCCc1nnc(NC(=O)Cc2c(F)cccc2Cl)s1 | 5 | -1 | -2 | 19* | 2 | -13
C=CS(=O)(=O)N(Cc1ccccc1Br)[C@H](CO)CC(C)C | -5 | -1 | -9 | -6 | 7 | 3
CC(=O)Nc1nc(-c2ccc([N+](=O)[O-])cc2)cs1 | -6 | 1 | -1 | 1 | -10 | -5
O=C(COC(=O)c1ccccc1O)NC12CC3CC(CC(C3)C1)C2 | -11 | 2 | 2 | -5 | 2 | 13
Cc1nc2scc(-c3ccc(C(C)(C)C)cc3)c2c(=O)n1N | -19 | 15 | 4 | -15 | 33* | 9
Cc1nn(-c2ccccc2)c(C)c1C(=O)OCC(=O)Nc1ccccc1C(F)(F)F | -5 | -3 | -3 | 23* | -3 | -2
Cc1ccc(SCCNS(C)(=O)=O)cc1 | 22* | 1 | -3 | 14 | -6 | -3
Nn1c(SCC(=O)Nc2ccccc2Br)nnc1-c1ccco1 | -2 | 0 | -2 | 0 | 5 | -4
NC(=O)CC(NC(=O)Cc1cccc2ccccc12)c1ccc(NCCOc2ccccc2)c([N+](=O)[O-])c1 (stereo not given) | 1 | 2 | 1 | 28* | 6 | 5
Nc1ncnc2c1ncn2C1OC(C(=O)NC2CC2)C(O)C1O (stereo not given) | 2 | 0 | 0 | -8 | 2 | 36*
Cc1ccc2occ(/C=N/NC(=O)c3ccncc3)c(=O)c2c1 | 0 | 2 | -2 | 20* | 10 | 3
COc1cccc(CN2CCNC(=O)C2CC(=O)N(C)C2CCOCC2)c1OC (stereo not given) | -8 | 0 | -6 | -3 | 28* | 7
CCOc1ccc(S(=O)(=O)NCCC(=O)NC2CCN(Cc3ccccc3)CC2)cc1 | 0 | 1 | -3 | 3 | -2 | -5
Nc1nonc1-n1nnc(C(=O)N/N=C/c2ccc(OCc3ccc(F)cc3)cc2)c1COc1ccccc1 | 8 | 0 | 6 | -3 | -10 | -7
SMILES | M5 PAM | M4 ag | M5 ag | M4 PAM | M5 antag | CHRM4 antagonist
CCCN1CCN(C(=O)C2CCN(S(=O)(=O)c3c(C)noc3/C=C/c3ccc(C)cc3)CC2)CC1 | -8 | 4 | -8 | -6 | 15 | 7
Cc1cc(N2CCCCC2)nc(NCc2ccccc2)n1 | -24 | 37* | 33* | -17 | 8 | 8
Cc1ccc(Oc2ncccc2CO)cc1 | 6 | 2 | 0 | 26* | -15 | -4
O=C(COC(=O)Cn1nnc2ccccc21)NC1CCCC1 | 0 | 1 | -3 | -4 | 9 | 5
CC1CCN(S(=O)(=O)CCNC(=O)c2ccc3c(c2)OCO3)CC1 | 2 | 1 | 3 | 0 | 4 | -9
Cc1cc(N2Cc3ccccc3C2)ccc1C=O | -5 | 2 | 15 | -7 | 38* | -6
O=S(=O)(c1ccccc1)N1N=C(c2cccs2)CC1c1ccc(Br)cc1 (stereo not given) | -2 | 0 | -1 | 21* | -7 | -8
CCc1cc2c3c(c1)C(C)CC(C)(C)N3C(=O)C2=O (stereo not given) | 0 | -2 | 26* | -1 | -9 | 8
CC(C)CC1NC(=O)N(CC(=O)Nc2ccc(-c3ccccc3)cc2)C1=O (stereo not given) | -8 | 2 | 5 | -1 | 2 | 9
CC(C)C[C@H]1CN=C(Nc2ccccc2)N1CCc1ccc(F)cc1 | -40 | 115* | 64* | -18 | 13 | 47*
CC(=O)Nc1cccc2ccc(O)cc12 | 3 | 0 | -2 | 16* | 5 | -11
CNC(=O)CC1C(=O)N(C)C(=S)N1NC(=O)c1ccccc1 (stereo not given) | 1 | 3 | 5 | -5 | 9 | 1
N#CC(C#N)=C(Nc1ccc(F)cc1)SCc1cccc(Br)c1 | -19 | 10 | 6 | -15 | 32* | 19
Cn1c(N)c(C(=O)COC(=O)/C=C/c2ccc(Cl)cc2Cl)c(=O)n(C)c1=O | -2 | 1 | 1 | -1 | -1 | 10
O=C(Nc1ccc(Br)cc1)c1ccc(F)c(S(=O)(=O)NCc2cccs2)c1 | -18 | 12 | 9 | -10 | 38* | 24
CCCCOc1ccc(Br)cc1CSC(=N)N | -18 | 10 | 1 | -10 | 40* | 26*
Nc1ccccc1-c1nnc2n1CCCCC2 | 0 | 0 | -5 | 0 | 17 | -4
OCCN1CCN(CCCN2c3ccccc3CCc3ccccc32)CC1 | -17 | 3 | -3 | -1 | 12 | -4
